Holding throughout (assay type): functional
Experiment [1] deals with Mycobacterium tuberculosis. In words: Antimicrobial activity against wild type Mycobacterium tuberculosis 8C3 after 4 weeks by Bactec 460TB method. The note with it: 8C3, 672 h.
The subject of experiment [2] is Mycobacterium tuberculosis. As to the kind of experiment: Antimicrobial activity against wild type Mycobacterium tuberculosis 8C6 after 4 weeks by Bactec 460TB method. The note with it: 8C6, 672 h.
Experiment [3] has as its system Mycobacterium tuberculosis. In words: Antimicrobial activity against wild type Mycobacterium tuberculosis NJT210CGG-CAG after 4 weeks. The note with it: 672 h. In outline: (§1)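 Isogenic embB mutants made by allelic exchange in strain 210. PCR-built fragments carried the codon of interest; double-crossover colonies were screened by molecular beacon assay and confirmed by direct embB sequencing. MICs of EMB, INH and RIF were determined by radiometric Bactec 460TB and 7H10 agar proportion, alongside parent 210.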

Experiment [4] relates to Mycobacterium tuberculosis. As to the kind of experiment: Antimicrobial activity against wild type Mycobacterium tuberculosis 8C1 after 4 weeks by 7H agar proportion method. Summed up: (§2)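 EMB MIC by 7H10 agar proportion for clones selected from M. tuberculosis strain 210. About 10^9 cells from liquid culture (OD600 ~1.5, resuspended in 7H9) were plated on 7H10 with EMB at 8, 16 or 32 µg/ml final, incubated 37°C for 4 weeks. Colonies were subcultured in EMB-free 7H9 before testing, and embCAB was genotyped.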

Experiment [5] has as its system Mycobacterium tuberculosis. In words: Antimicrobial activity against wild type Mycobacterium tuberculosis 8C1 after 4 weeks by Bactec 460TB method. The note with it: 8C1, 672 h. In outline:
(§3)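 EMB MIC by radiometric Bactec 460TB liquid method for clones from strain 210. The clones were selected on 7H10 containing 8, 16 or 32 µg/ml EMB final (~10^9 cells plated, 37°C, 4 weeks), then subcultured in 7H9 without EMB before MIC testing. embCAB was genotyped.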

The test system of experiment [6] is Mycobacterium tuberculosis. In words: Antimicrobial activity against wild type Mycobacterium tuberculosis 210 after 4 weeks. The note with it: Mycobacterium tuberculosis, 210, 672 h. Summed up: as §1
For experiment [7], the system named is Mycobacterium tuberculosis. As to the kind of experiment: Antimicrobial activity against wild type Mycobacterium tuberculosis 16C10 after 4 weeks by 7H agar proportion method. In outline: as §2
For experiment [8], the system named is Mycobacterium tuberculosis. As to the kind of experiment: Antimicrobial activity against wild type Mycobacterium tuberculosis 8C2 after 4 weeks by Bactec 460TB method. The note with it: 8C2, 672 h. Summed up:
as §3

For experiment [9], the system named is Mycobacterium tuberculosis. In words: Antimicrobial activity against wild type Mycobacterium tuberculosis 16C12 after 4 weeks by 7H agar proportion method. Summed up: as §2
Experiment [10] deals with Mycobacterium tuberculosis. In words: Antimicrobial activity against wild type Mycobacterium tuberculosis 210 after 4 weeks by 7H agar proportion method. In outline:
(§4)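 Parental M. tuberculosis strain 210 with no EMB exposure. EMB MIC determined in parallel by 7H10 agar proportion and radiometric Bactec 460TB.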

Experiment [11] relates to Mycobacterium tuberculosis. As to the kind of experiment: Antimicrobial activity against wild type Mycobacterium tuberculosis 210 after 4 weeks by Bactec 460TB method. The note with it: Mycobacterium tuberculosis, 210, 672 h. In outline:
as §4

Experiment [12] relates to Mycobacterium tuberculosis. As to the kind of experiment: Antimicrobial activity against wild type Mycobacterium tuberculosis 16C12 assessed as inhibition of growth after 4 weeks by Bactec 460TB method. The note with it: 16C12, 672 h. In outline:
as §3

Experiment [13] has as its system Mycobacterium tuberculosis. As to the kind of experiment: Antimicrobial activity against wild type Mycobacterium tuberculosis 16C10 after 4 weeks by Bactec 460TB method. The note with it: 16C10, 672 h. In outline: as §3
The test system of experiment [14] is Mycobacterium tuberculosis. As to the kind of experiment: Antimicrobial activity against wild type Mycobacterium tuberculosis 8C6 after 4 weeks by 7H agar proportion method. In outline: as §2
Experiment [15] concerns Mycobacterium tuberculosis. In words: Antimicrobial activity against wild type Mycobacterium tuberculosis 8C2 after 4 weeks by 7H agar proportion method. Summed up: as §2

Data on three molecules can be found in ChEMBL document CHEMBL1212742 (2010).

For orientation: MIC means the least concentration at which growth counts as inhibited.

Each structure is given as a SMILES string. In brackets after ≈: the same amount, converted by molar mass.

On to `CC[C@@H](CO)NCCN[C@@H](CC)CO` [ETHAMBUTOL], for which the MIC is 4 µg/mL (≈ 19.6 µM) in [1]; 2 µg/mL (≈ 9.79 µM) in experiment [2]; 2 µg/mL (≈ 9.79 µM) in experiment [3]; 6 µg/mL (≈ 29.4 µM) in [4]; 2 µg/mL (≈ 9.79 µM) in [5]; 2 µg/mL (≈ 9.79 µM) in experiment [6]. Further, the MIC was 6 µg/mL (≈ 29.4 µM) in [7]; 4 µg/mL (≈ 19.6 µM) in experiment [8]; 8 µg/mL (≈ 39.2 µM) in [9]; 2 µg/mL (≈ 9.79 µM) in [10]; 2 µg/mL (≈ 9.79 µM) in experiment [11]; 3 µg/mL (≈ 14.7 µM) in [12]. The MIC in [13] amounted to 2 µg/mL (≈ 9.79 µM); in experiment [14], 4 µg/mL (≈ 19.6 µM); in experiment [15] it was 8 µg/mL (≈ 39.2 µM).

On to `NNC(=O)c1ccncc1` [ISONIAZID], for which the minimal inhibitory concentration (MIC) in experiment [3] and in [6] was 0.05 µg/mL (≈ 0.365 µM) in each case.

As to `CO[C@H]1/C=C/O[C@@]2(C)Oc3c(C)c(O)c4c(O)c(c(/C=N/N5CCN(C)CC5)c(O)c4c3C2=O)NC(=O)/C(C)=C\C=C\[C@H](C)[C@H](O)[C@@H](C)[C@@H](O)[C@@H](C)[C@H](OC(C)=O)[C@@H]1C` [RIFAMPIN], the MIC in [3] and in experiment [6] was 0.05 µg/mL (≈ 0.0608 µM) in each case.
